High-throughput results from PubChem BioAssay.
SMARCA2 activ – increases SMARCA2 function in MMTV reporter cells | MG213 cells, MMTV-luciferase reporter, dexamethasone, overnight | activation, % at 9.1 µM | 1% of 370,000 active; in the data active = activation above about 7.8%;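 also: 0% = vehicle wells and 100% = reference activator wells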
CFTR F508del cor – correctors of CFTR F508del function in bronchial epithelial cells; CFBE cells, YFP halide quenching; stimulated with forskolin plus potentiator P3; % fluorescence drop versus neutral controls; activity (quench increase), % at 7.58 µM; 0.36% of 350,000 active; AID 720511;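 active = mean added fluorescence quench of at least 8% versus neutral control, with both replicates also reaching 8%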;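 also: cells transiently co-express mutant CFTR-F508del with the halide-sensitive YFP; corrector assay measuring rescue of mutant channel to the surface after 24 h compound exposure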
MC4R antagonist – blocks human MC4R cAMP signaling; 0.48% of 360,000 active; inhibition, % at 6.5 µM; MC4R-expressing cells, MTII-stimulated cAMP, LANCE TR-FRET; AID 540295; P32245;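 active = inhibition above its plate's cutoff, the mean of tested wells on that plate plus 3 SD, cut at about 29% in these data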;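 also: 0% = Melanotan II alone and 100% = Melanotan II plus saturating MCL0020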
Target sequence (P32245 whole entry, looked up): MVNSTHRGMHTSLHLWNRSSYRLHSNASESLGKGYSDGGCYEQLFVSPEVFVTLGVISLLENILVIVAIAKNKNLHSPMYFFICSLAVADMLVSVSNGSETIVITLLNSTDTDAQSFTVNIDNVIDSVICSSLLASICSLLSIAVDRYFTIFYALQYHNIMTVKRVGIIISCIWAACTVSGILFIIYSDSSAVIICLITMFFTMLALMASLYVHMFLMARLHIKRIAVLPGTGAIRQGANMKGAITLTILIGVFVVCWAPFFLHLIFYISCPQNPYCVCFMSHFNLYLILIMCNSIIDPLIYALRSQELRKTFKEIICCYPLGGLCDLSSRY
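System – human MC4R-expressing U2OS cells · Also added – Melanotan II · Dosing – one concentration, 6.5 µM nominal · Timing – 30-min compound, 1-h challenge, 1-h detection, room temperature · Measured by – Eu-cAMP/anti-cAMP TR-FRET, emission 671 nm · Replicates – singlicate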
MC4R ag barr – activates human MC4R beta-arrestin recruitment; U2OS MC4R beta-arrestin complementation, luminescence; percent of melanotan II response, DMSO zero; 0.98% of 360,000 active; activation, % at 8.9 µM;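 active = activation above a per-plate cutoff, the mean activation of sample wells on that plate plus 3 SD, cut at about 8% in these data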
cAMP nonselect – counter-screen for MC4R antagonists: nonselective cAMP signaling inhibitors; shares compounds with MC4R antagonist; parental U2OS, forskolin cAMP, LANCE TR-FRET; inhibition, % at 6.5 µM; 26% of 1,600 active; AID 602193;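 active = mean inhibition over triplicates above the low-control well mean plus 3 SD, set per campaign, cut at about 13% in these data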;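 also: signal is single emission at 671 nm which falls as cellular cAMP rises; 0% = forskolin-stimulated wells and 100% = buffer without forskolin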
MC4R antag conf – human MC4R cAMP antagonism confirmation; shares compounds with MC4R antagonist; MC4R-expressing cells, MTII-stimulated cAMP, TR-FRET; inhibition, % at 6.5 µM; 27% of 1,600 active; in the data active = inhibition above about 29%;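 also: 0% = agonist stimulated wells alone and 100% = agonist stimulated wells plus saturating reference antagonist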
Active calls of the source: *; · = no result shown. Sampled rows, rich in hits. Any-hit rate of the full collection: about 2.1%.

SMILES	SMARCA2 activ	CFTR F508del cor	MC4R antagonist	MC4R ag barr	cAMP nonselect	MC4R antag conf
C/C=C/c1ccc2c(c1)O[C@@H](CN(C)C(=O)C1CCOCC1)[C@@H](C)CN([C@H](C)CO)S2(=O)=O	·	-1.4	·	·	·	·
C[C@@H]1CN([C@@H](C)CO)C(=O)c2cc(-c3ccc(F)cc3)cnc2O[C@@H]1CN(C)C(=O)NC1CCCC1	·	0.2	·	·	·	·
CS(=O)(=O)c1ccc(C(=O)NCCN2C(=O)S/C(=C\c3cccnc3)C2=O)cc1[N+](=O)[O-]	-0.1	-8.5	32.4*	-1.8	17.5*	32.9*
CC(C)CNC(=O)c1cccc(NC(=O)c2ccc(Cl)c([N+](=O)[O-])c2)c1	-3.1	0.4	31.5*	1.6	10.5	14.9
COc1ccc(S(=O)(=O)N(C)C[C@H]2Oc3c(NC(=O)NC(C)C)cccc3C(=O)N([C@@H](C)CO)C[C@H]2C)cc1	·	-0.8	·	·	·	·
Cc1c(N=C2SCC(=O)N2/N=C\c2ccc(Br)cc2)c(=O)n(-c2ccccc2)n1C	-3.2	-1.1	31.1*	-0.3	-3.7	-22.2
Cc1cccnc1NC(=O)C(C)N1C(=O)c2ccccc2C1=O (configuration not stated)	-2.9	0.4	31.1*	1.2	-4.9	-18.3
O=C(O)c1cccc(S(=O)(=O)Nc2ccccc2-c2ccccc2)c1	0.9	2.8	29.1*	0.4	2.9	-8.3
O=C(OC1CCOC1=O)c1cc(-c2ccc(Cl)cc2)nc2ccccc12 (configuration not stated)	-1.1	·	35.1*	-0.4	17.4*	23.3
CO[C@@H]1CN(C)C(=O)c2cc(NC(=O)c3ccc(Oc4ccccc4)cc3)ccc2OC[C@@H](C)N(C(C)=O)C[C@H]1C	·	-3.4	·	·	·	·
O=C1N(Cc2cccc(Cl)c2)C[C@@H]2C[C@@H](c3cccc4cccnc34)N3CCC[C@@]123	1.7	-2.6	34.2*	-0.2	-0.6	-0.1
Cc1ccc(Sc2cnc(N)nc2C)cc1	3.3	·	36.7*	4.2	-2.4	-6.9
O=C1Nc2cccc3c2N(CCC3)C2=C1CCC2	2.4	3.2	29.5*	-0.3	1.3	11.5
COc1ccccc1N1CCN(C(=O)CCCNC(=O)Cn2cnc3sc(C)c(C)c3c2=O)CC1	-1.1	-2.3	32.9*	1.3	0.5	-2.4
CCC1CCCCN1S(=O)(=O)c1ccc(NC(=O)c2nc(S(C)(=O)=O)ncc2Cl)cc1 (configuration not stated)	-8.2	0.8	82.5*	-4.0	10.8	65.5*
O=c1[nH]c(SCc2ccc(Cl)cc2)nc2ccsc12	1.7	-0.7	·	·	·	·
O=C1CNC(=O)/C1=C/c1ccc(Br)cc1	-1.1	0.3	31.6*	-0.3	1.3	-5.6
COc1c(C(=O)Nc2ccc(CN3CCOCC3)cc2)cc2ccccc2c1Br	2.4	-1.0	1.8	0.1	·	·
COc1ccc(C(C)NC(=S)NCc2ccc(F)cc2)cc1 (configuration not stated)	-0.7	1.1	1.9	1.0	·	·
COc1ccc(CCNC(=O)c2ccc(Br)cc2)cc1	0.6	3.0	6.8	-1.0	·	·
CNC[C@@H]1Oc2ccc(NS(=O)(=O)c3c(C)noc3C)cc2C(=O)N([C@H](C)CO)C[C@H]1C	·	-0.1	·	·	·	·
O=S(=O)(Cc1cc(Cl)nc(-c2ccncc2)n1)c1ccccc1	-0.4	-5.5	42.3*	-2.6	5.5	15.3
Cc1ccc(-n2nc(-c3ccc(OC(F)(F)F)cc3)cc2N)cc1C	0.1	-1.1	29.2*	4.2	3.9	8.0
C[C@H](CO)N1C[C@H](C)[C@@H](CN(C)Cc2ccc3c(c2)OCO3)Oc2ccc(NC(=O)Nc3ccccc3)cc2CC1=O	·	2.8	·	·	·	·
COc1ccc(NC(=S)NCc2ccc3c(c2)OCO3)cc1	-2.1	·	3.9	-1.4	·	·
Cc1ccc(S(=O)(=O)n2cnc3ccccc32)cc1[N+](=O)[O-]	2.0	1.3	28.9*	1.4	-2.0	-3.2
Cc1ncn(-c2ccc(C(=O)Oc3ccccc3)cn2)n1	0.7	·	29.2*	-1.2	10.1	24.2
